Experiments:
Parameters in all cases: scale not given: the % may be the effect or the level left
[1] = Antioxidant activity assessed as reduction in generation of hydroxyl radicals at 200 ug/mL measured as malondialdehyde formation by spectrophotometry relative to control; format: functional
[2] = system: Rattus norvegicus; assay: Antidyslipidemic activity against triton-induced hyperlipidemia in Charles Foster rat assessed as reduction in total cholesterol level at 100 mg/kg, po after 18 hrs relative to control; format: functional
Procedure, shortened: (§1)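 Adult male Charles Foster rats (200 […] 225 g), six per group. Triton WR-1339 at 400 mg/Kg ip induced hyperlipidemia. Test compound was given at 100 mg/Kg po, suspended in 0.2% w/v gum acacia in water, at the same time as triton; vehicle controls were included. After 18 h, retro-orbital blood was taken into EDTA and plasma obtained (2500 g, 4 °C, 10 min). Plasma was diluted 1:3 in saline and TC, PL and Tg measured by standard methods. Reported as mean […] SD; Student's t-test.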

[3] = Antioxidant activity assessed as reduction in lipid peroxidation in microsomes at 200 ug/mL measured as malondialdehyde formation by spectrophotometry relative to control; format: functional; settings: Microsome
[4] = Antioxidant activity assessed as reduction in generation of superoxide radicals at 200 ug/mL measured as formazone formation by spectrophotometry relative to control; format: functional
Procedure, shortened: (§2)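 Superoxide was generated enzymatically with xanthine ([…]), xanthine oxidase (0.04 U) and nitroblue tetrazolium (320 μM) in 100 mM phosphate buffer, pH 8.2, with or without compound. Incubated 30 min at 37 °C, then stopped with glacial acetic acid. Formazone was quantified spectrophotometrically (nmol/min). Mean ± SD of six; Student's t-test.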

[5] = Antioxidant activity assessed as reduction in generation of hydroxyl radicals at 100 ug/mL measured as malondialdehyde formation by spectrophotometry relative to control; format: functional
[6] = system: Rattus norvegicus; assay: Antidyslipidemic activity against triton-induced hyperlipidemia in Charles Foster rat assessed as reduction in phospholipid level at 100 mg/kg, po after 18 hrs relative to control; format: functional; procedure, shortened: as §1
[7] = Antioxidant activity assessed as reduction in lipid peroxidation in microsomes at 100 ug/mL measured as malondialdehyde formation by spectrophotometry relative to control; format: functional; settings: Microsome
[8] = Antioxidant activity assessed as reduction in generation of superoxide radicals at 100 ug/mL measured as formazone formation by spectrophotometry relative to control; format: functional; procedure, shortened: as §2
[9] = system: Rattus norvegicus; assay: Antidyslipidemic activity against triton-induced inhibition of post heparin lipolytic activity in Charles Foster rat hyperlipidemia model assessed as formation of free fatty acid per mL of plasma at 100 mg/kg, po after 18 hrs relative to control; format: functional
Procedure, shortened: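 Triton WR-1339 rat model (400 mg/Kg ip; compound 100 mg/Kg po in gum acacia, given with triton; six rats per group). Post-heparin lipolytic activity was measured in plasma collected at 18 h. Expressed as nmol free fatty acid formed/h/mL plasma; mean ± SD.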

[10] = system: Rattus norvegicus; assay: Decrease in triton-induced increase in protein level in Charles Foster rat hyperlipidemia model at 100 mg/kg, po after 18 hrs relative to control; format: functional
[11] = system: Rattus norvegicus; assay: Antidyslipidemic activity against triton-induced hyperlipidemia in Charles Foster rat assessed as reduction in triglyceride level at 100 mg/kg, po after 18 hrs relative to control; format: functional; procedure, shortened: as §1
[12] = Antioxidant activity assessed as reduction in lipid peroxidation in microsomes at 200 ug/mL measured as malondialdehyde formation by spectrophotometry relative to control; settings: Microsome

| Structure (SMILES) | Activity [1] [%] | Activity [2] [%] | Activity [3] [%] | Activity [4] [%] | Activity [5] [%] | Activity [6] [%] | Activity [7] [%] | Activity [8] [%] | Activity [9] [%] | Activity [10] [%] | Activity [11] [%] | Activity [12] [%] |
| --- | --- | --- | --- | --- | --- | --- | --- | --- | --- | --- | --- | --- |
| CC(=O)OC[C@H]1O[C@@H](NC(=S)N/N=C/c2ccc(Cl)cc2)[C@H](OC(C)=O)[C@@H](OC(C)=O)[C@@H]1OC(C)=O | 19 | 14 | 33 | 25 | 13 | 6 | 23 | 16 | 12 | 22 | 10 | – |
| OC[C@@H](O)[C@@H](O)[C@H](O)[C@H](O)CO | – | – | – | – | 45 | – | – | – | – | – | – | – |
| CC(=O)OC[C@H]1O[C@@H](NC(=S)N/N=C/c2cccnc2)[C@H](OC(C)=O)[C@@H](OC(C)=O)[C@@H]1OC(C)=O | 26 | 15 | 26 | 28 | 13 | 14 | 18 | 16 | 9 | 14 | 10 | – |
| CC(=O)OC[C@H]1O[C@@H](NC(=S)N/N=C(\C)c2cccc([N+](=O)[O-])c2)[C@H](OC(C)=O)[C@@H](OC(C)=O)[C@@H]1OC(C)=O | 35 | 23 | 30 | 33 | 24 | 19 | 20 | 17 | 10 | 19 | 18 | – |
| CC(=O)OC[C@H]1O[C@@H](NC(=S)N/N=C/c2ccncc2)[C@H](OC(C)=O)[C@@H](OC(C)=O)[C@@H]1OC(C)=O | 23 | 11 | 33 | 25 | 11 | 11 | 22 | 14 | 8 | 11 | 8 | – |
| CC(=O)OC[C@H]1O[C@@H](NC(=S)N/N=C/c2ccc([N+](=O)[O-])s2)[C@H](OC(C)=O)[C@@H](OC(C)=O)[C@@H]1OC(C)=O | 37 | 13 | 23 | 34 | 20 | 16 | 11 | 20 | 14 | 19 | 14 | – |
| CC(=O)OC[C@H]1O[C@@H](NC(=S)N/N=C(\C)c2cccc(N)c2)[C@H](OC(C)=O)[C@@H](OC(C)=O)[C@@H]1OC(C)=O | 38 | 16 | 35 | 38 | 20 | 15 | 19 | 23 | 9 | 20 | 13 | – |
| CC(=O)OC[C@H]1O[C@@H](NC(=S)N/N=C(\C)c2ccc(Br)cc2)[C@H](OC(C)=O)[C@@H](OC(C)=O)[C@@H]1OC(C)=O | 24 | 22 | 29 | 33 | 14 | 26 | 16 | 21 | 16 | 26 | 25 | – |
| Oc1ncnc2[nH]ncc12 | – | – | – | – | – | – | – | 77 | – | – | – | – |
| COc1ccc(/C=N/NC(=S)N[C@@H]2O[C@H](COC(C)=O)[C@@H](OC(C)=O)[C@H](OC(C)=O)[C@H]2OC(C)=O)cc1 | 34 | 17 | 35 | 33 | 20 | 15 | 26 | 25 | 8 | 15 | 10 | – |
| CC(=O)OC[C@H]1O[C@@H](NC(=S)NNc2ccccc2)[C@H](OC(C)=O)[C@@H](OC(C)=O)[C@@H]1OC(C)=O | 42 | 11 | 39 | 32 | 25 | 10 | 23 | 19 | 8 | 16 | 9 | – |
| Cc1ccc(C)c(OCCCC(C)(C)C(=O)O)c1 [GEMFIBROZIL] | – | 38 | – | – | – | 39 | – | – | 34 | 33 | 37 | – |
| CC(=O)OC[C@H]1O[C@@H](NC(=S)N/N=C(\C)c2cc(C)ccc2C)[C@H](OC(C)=O)[C@@H](OC(C)=O)[C@@H]1OC(C)=O | 29 | 18 | 26 | 30 | 16 | 18 | 16 | 20 | 10 | 12 | 17 | – |
| CC(=O)OC[C@H]1O[C@@H](NC(=S)NNc2ccc([N+](=O)[O-])cc2[N+](=O)[O-])[C@H](OC(C)=O)[C@@H](OC(C)=O)[C@@H]1OC(C)=O | 26 | 13 | 36 | 28 | 18 | 10 | 23 | 22 | 17 | 13 | 8 | – |
| COc1ccc(NNC(=S)N[C@@H]2O[C@H](COC(C)=O)[C@@H](OC(C)=O)[C@H](OC(C)=O)[C@H]2OC(C)=O)cc1 | 23 | 18 | 32 | 37 | 15 | 12 | 28 | 21 | 7 | 18 | 10 | – |
| CC(=O)OC[C@H]1O[C@@H](NC(=S)NNc2ccc(F)cc2)[C@H](OC(C)=O)[C@@H](OC(C)=O)[C@@H]1OC(C)=O | 36 | 13 | 34 | 29 | 22 | 14 | 22 | 15 | 14 | 18 | 9 | – |
| CC(=O)OC[C@H]1O[C@@H](NC(=S)N/N=C/c2ccc([N+](=O)[O-])cc2)[C@H](OC(C)=O)[C@@H](OC(C)=O)[C@@H]1OC(C)=O | 23 | 19 | 31 | 23 | 17 | 14 | 18 | 13 | 13 | 22 | 11 | – |
| COc1ccc(/C(C)=N/NC(=S)N[C@@H]2O[C@H](COC(C)=O)[C@@H](OC(C)=O)[C@H](OC(C)=O)[C@H]2OC(C)=O)cc1OC | 27 | 19 | 35 | 24 | 15 | 23 | 22 | 9 | 25 | 24 | 22 | – |
| Cc1c(C)c2c(c(C)c1O)CC[C@@](C)(CCC[C@H](C)CCC[C@H](C)CCCC(C)C)O2 | – | – | – | – | – | – | – | – | – | – | – | 53 |
| CC(=O)OC[C@H]1O[C@@H](NC(=S)NNc2ccc(F)cc2F)[C@H](OC(C)=O)[C@@H](OC(C)=O)[C@@H]1OC(C)=O | 35 | 24 | 31 | 27 | 20 | 25 | 24 | 16 | 23 | 20 | 25 | – |

From ChEMBL document CHEMBL1154533, “Syntheses and evaluation of glucosyl aryl thiosemicarbazide and glucosyl thiosemicarbazone derivatives as antioxidant and anti-dyslipidemic agents” (2009)
